Experimental data reported in publication PMC8724909 (Molecular Systems Design & Engineering, 2021).

Columns and labels:
[1] = tested on: E. coli CFT073 nalidixic acid resistant line; assay: Galleria mellonella infection model, survival; format: in vivo; conditions: nalidixic acid at 50 mg per body weight kg; 48 h
Outline: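 Nalidixic acid-resistant strain was grown overnight in Mueller-Hinton II broth and washed twice in PBS. Larvae got 10^7 CFU in 10 μl PBS into the hemocoel via the first left proleg, then treatment via the second right proleg. Monotherapy doses were 10–100 mg/kg. Controls were PBS-only and untreated infected larvae. Larvae were kept at 37 °C for 48 h, with survival scored every 6 h.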

[2] = tested on: Galleria mellonella larvae; assay: Toxicity in Galleria mellonella larvae; format: in vivo; conditions: uninfected larvae injected with 10, 25, 50, 100 and 200 mg per body weight kg
Outline: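 Age- and weight-defined larvae, stored at 15 °C without food, were used uninfected. Groups of 10 larvae received hemocoel injections of test compound or nalidixic acid at 10, 25, 50, 100 and 200 mg/kg body weight, given with a 10 μl syringe.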

Compound: CCn1cc(C(=O)O)c(=O)c2ccc(C)nc21 [Nalidixic acid, nalidixic acid]
- improvement of survival of infected larvae, monotherapy [1]: approximately 25%
- toxicity in larvae [2]: no toxicity
